Active and inactive are the calls of the source. The rule behind the calls is not given here. Where a SMILES comes first, the peptide text is derived from it.

We go through four compounds from ChEMBL document CHEMBL1155030, “Design of novel cyclic altered peptide ligands of myelin basic protein MBP83-99 that modulate immune responses in SJL/J mice” (J Med Chem, 2008).

A short description of data set [1]: Induction of IL4 production in SJL/J mouse spleen cells assessed as spot forming unit per 0.5 million cells by ELISpot analysis. It is filed as functional. A digest of the protocol: (§1)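 Female SJL/J mice immunized with peptide in CFA or with peptide conjugated to reduced mannan (50 µg intradermal, days 0 and 14). Spleens taken at day 28. 5 × 10^5 cells/well were incubated 24 h at 37 °C with 10 µg/mL recall peptide on anti-IL-4-coated plates, then developed with biotin anti-IL-4, streptavidin-ALP and a colorimetric substrate. Triplicate wells. Reported as SFU/0.5 million cells minus cells-alone background.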

Data set [2] can be described thus: Effect on MBP83-99 peptide-induced SJL/J mouse spleen cells proliferation assessed as [3H]thymidine incorporation after 6 days. The settings on record: 144 h. The class given is tissue-based. A digest of the protocol:
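Spleen cells taken 28 days after immunization of female 6-8 week SJL/J mice with native MBP83-99 in CFA. 1 × 10^5 cells/well were cultured 1-6 days at 37 °C with recall peptide (10 µg/ml); cells alone served as background. 1 µCi [3H]thymidine was added per well, 6 h before harvest, one plate per day. Reported as mean cpm of triplicate wells, three mice per group.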
In general terms: Uptake of a labelled nucleoside into DNA is a usual measure of proliferation.

The subject of a further data set is spleen. The experiment in a line: Increase in MBP83-99 peptide-induced IL4 production in SJL/J mouse spleen cells assessed per 0.5 million cells after 24 hrs by ELISpot analysis. The class given is functional, cell-based. The procedure, abridged: as §1

As for `CC[C@H](C)[C@@H]1NC(=O)[C@H](CC(N)=O)NC(=O)[C@H](C)NC(=O)[C@H](Cc2ccccc2)NC(=O)[C@H](Cc2ccccc2)NC(=O)[C@H](Cc2cnc[nH]2)NC(=O)[C@H](C(C)C)NC(=O)[C@H](C(C)C)NC(=O)[C@@H]2CCCN2C(=O)[C@H](CC(N)=O)NC(=O)[C@H](CCC(=O)O)NC(=O)[C@@H]2CCCN2C(=O)[C@H]([C@@H](C)O)NC(=O)[C@H](CCCNC(=N)N)NC(=O)[C@@H]2CCCN2C(=O)[C@H]([C@@H](C)O)NC(=O)[C@H](C(C)C)NC1=O` (cyclo(ANIVTPRTPENPVVHFF)), the Activity in data set [1] worked out at 70. `CC[C@H](C)[C@H](NC(=O)[C@H](CC(N)=O)NC(=O)[C@H](CCCCN)NC(=O)[C@H](Cc1ccccc1)NC(=O)[C@H](Cc1ccccc1)NC(=O)[C@H](Cc1c[nH]cn1)NC(=O)[C@@H](NC(=O)[C@@H](NC(=O)[C@@H]1CCCN1C(=O)[C@H](CC(N)=O)NC(=O)[C@@H](N)CCC(=O)O)C(C)C)C(C)C)C(=O)N[C@H](C(=O)N[C@H](C(=O)N1CCC[C@H]1C(=O)N[C@@H](CCCNC(=N)N)C(=O)N[C@H](C(=O)N1CCC[C@H]1C(=O)O)[C@@H](C)O)[C@@H](C)O)C(C)C`: the outcome in data set [2] was Active. With H-ENPVVHFFANIVTPRTP-OH, the outcome with spleen was inactive. In addition, in data set [1], the Activity worked out at 600. `CC[C@H](C)[C@H](NC(=O)[C@H](CC(N)=O)NC(=O)[C@H](CCCCN)NC(=O)[C@H](Cc1ccccc1)NC(=O)[C@H](Cc1ccccc1)NC(=O)[C@H](Cc1cnc[nH]1)NC(=O)[C@@H](NC(=O)[C@@H](NC(=O)[C@@H]1CCCN1C(=O)[C@H](CC(N)=O)NC(=O)[C@@H](N)CCC(=O)O)C(C)C)C(C)C)C(=O)N[C@H](C(=O)N[C@H](C(=O)N1CCC[C@H]1C(=O)N[C@@H](CCCNC(=N)N)C(=O)N[C@H](C(=O)N1CCC[C@H]1C(=O)O)[C@@H](C)O)[C@@H](C)O)C(C)C`: in the data set with spleen, the result was inactive.
